Screening data from PubChem BioAssay.
NPY-Y2 PAM-ag: NPY-Y2 potentiators or agonists, primary screen, cell-based; AID 1359, 2008; activation, % at 3.6 µM; Neuropeptide Y receptor type 2 (Homo sapiens), P49146; cells expressing NPY-Y2, potentiator/agonist read-out; actives 0.45% (n = 220,000); in the data active = activation above about 27%;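 note: cells stimulated with NPY near EC25 plus isoproterenol at EC100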
Target sequence (P49146 whole entry, looked up): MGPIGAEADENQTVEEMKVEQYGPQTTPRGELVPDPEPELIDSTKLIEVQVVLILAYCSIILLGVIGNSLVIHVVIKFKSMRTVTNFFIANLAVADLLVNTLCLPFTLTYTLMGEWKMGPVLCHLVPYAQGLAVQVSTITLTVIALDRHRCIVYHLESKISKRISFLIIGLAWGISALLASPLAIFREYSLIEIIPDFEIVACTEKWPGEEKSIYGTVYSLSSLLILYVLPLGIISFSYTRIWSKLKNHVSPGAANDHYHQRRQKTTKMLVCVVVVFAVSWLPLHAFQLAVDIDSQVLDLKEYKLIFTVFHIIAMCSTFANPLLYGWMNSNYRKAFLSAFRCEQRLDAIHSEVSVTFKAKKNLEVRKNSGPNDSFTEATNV
NPY1 pot ag: NPY-Y1 receptor potentiators or agonists, primary screen, cell-based | Neuropeptide Y receptor type 1 (Homo sapiens), P25929 | actives 0.37% (n = 220,000) | NPY-Y1 expressing cells, potentiator/agonist activation | activation, % at 3.6 µM; in the data active = activation above about 33%, passing the limit was not always enough;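 note: cells stimulated with NPY at EC10 then isoproterenol at EC100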
NPY Y1 blocker: NPY-Y1 receptor antagonists, primary screen, cell-based | inhibition, % at 3.6 µM | HEK293-CNG Y1 cells, membrane potential fluorescence; NPY at EC95, then isoproterenol | Neuropeptide Y receptor type 1 (Homo sapiens), P25929 | AID 1040, 2008 | actives 1% (n = 200,000);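 active = inhibition above the campaign mean inhibition of all tested compounds plus 3 SD, cut at about 20% in these data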
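Material: HEK293 Y1/CNG channel cell line | Also added: NPY (25 nM), isoproterenol (1 µM), Ro 20-1724 (25 µM) | Compound: One concentration, 3.6 µM, in 0.4% DMSO | Schedule: 3 h dye uptake, 1 h room-temperature compound, 45 min post-isoproterenol | Signal: Membrane-potential fluorescent dye readout | Read-out: % inhibition of NPY effect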
NPY-Y2 antag: NPY-Y2 receptor antagonists, primary screen, cell-based | NPY-Y2 expressing cells, antagonist mode | Neuropeptide Y receptor type 2 (Homo sapiens), P49146 | actives 0.99% (n = 140,000) | inhibition, % at 2.7 µM; in the data active = inhibition above about 17%
S1P4 agonist: S1P4 receptor agonists, primary screen, cell-based | Sphingosine 1-phosphate receptor 4 (Homo sapiens), O95977 | actives 0.35% (n = 220,000) | activation, % at 4.98 µM | S1P4-expressing cell line, agonist reporter assay; in the data active = activation above about 11%
S1P4 antag: S1P4 receptor antagonists, primary screen, cell-based; Sphingosine 1-phosphate receptor 4 (Homo sapiens), O95977; S1P4-expressing cells, antagonist mode, reporter read-out; actives 0.26% (n = 220,000); inhibition, % at 4.98 µM; AID 1510, 2009; in the data active = inhibition above about 29%
NPY-Y1 antag ct: NPY-Y1 receptor antagonists, selectivity check, counter-screen for NPY-Y2 antagonist project, cell-based; inhibition, % at 3.6 µM; actives 19% (n = 710); shares compounds with NPY-Y2 antag; cell-based NPY-Y1 antagonism counterscreen; in the data active = inhibition above about 20%;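 note: cells challenged with NPY then isoproterenol with cAMP sensed through a CNG channel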
NPY2 antag conf: NPY-Y2 receptor antagonists, retest of hits, confirmation, HEK293-CNG cells, membrane potential fluorescence, triplicate | shares compounds with NPY-Y2 antag | HEK293 NPY-Y2 CNG channel | inhibition, % at 2.8 µM | actives 32% (n = 710);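 active = mean inhibition of triplicate wells above the hit cutoff set in the primary screen, cut at about 17% in these data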
Each line names hits and unclear results; the compound was inactive in the other large screens (follow-up assays come after a bar, where shown). A selection: hits, their analogues and other compounds. The true share with any hit is near 2.4%.

Cc1ccc(C(=O)Nc2ccc3cn[nH]c3c2)cc1S(=O)(=O)N1CCOCC1	none (no result: NPY-Y2 antag)
CCOC(=O)Cc1csc(SCC(=O)Nc2cccc(Cl)c2)n1	none
COc1ccc(N(CC(=O)N/N=C/c2ccc(OC3CSC3)cc2)S(=O)(=O)c2ccccc2)cc1	NPY-Y2 antag 21 | NPY-Y1 antag ct 22 | NPY2 antag conf 54
C/C(=N\O)c1ccc(N2C(=O)C3CC=C(Cl)CC3C2=O)cc1 (configuration not stated)	NPY-Y2 antag 23 | NPY-Y1 antag ct inactive | NPY2 antag conf inactive
COC(=O)c1ccccc1NC(=O)CN1CCC(NC(=O)c2ccc(C)cc2)CC1	none
O=C(/C=C/c1ccc2c(c1)OCO2)NCCSCc1ccc(Cl)cc1Cl	NPY-Y2 antag 19 | NPY-Y1 antag ct inactive | NPY2 antag conf inactive
CS(=O)(=O)N(CC(=O)N1CCN(Cc2ccc3c(c2)OCO3)CC1)Cc1ccc(Cl)cc1	NPY-Y2 antag 23 | NPY-Y1 antag ct inactive | NPY2 antag conf inactive
CCCC(c1nnnn1C1CCCCC1)N1CCN(C2CCCC2)CC1 (configuration not stated)	none
COc1cccc(N2C(C(C)=O)=NN(c3ccccc3)C2c2ccc(N3CCOCC3)cc2)c1 (configuration not stated)	none
CCOC(=O)c1ccc(N2C(=O)c3n[nH]c(-c4ccco4)c3C2c2ccc([N+](=O)[O-])cc2)cc1 (configuration not stated)	NPY-Y2 antag 26 | NPY-Y1 antag ct 22 | NPY2 antag conf inactive
Oc1cccc(-c2nc3ccc4ccccc4c3c3c2CCC3)c1	NPY-Y2 antag 30 | NPY-Y1 antag ct inactive | NPY2 antag conf 32
CCCCOC(=O)Nc1nc(C)c(C(=O)OCC)s1	NPY-Y2 antag 18 | NPY-Y1 antag ct inactive | NPY2 antag conf inactive
CCc1n[nH]c(=S)n1/N=C/c1cc(Br)c(OC)cc1OC	NPY-Y2 antag 21 | NPY-Y1 antag ct inactive | NPY2 antag conf 18
CCOc1cc(N2CCOCC2)c(OCC)cc1NC(=O)CN1C(=O)NC2(CCc3ccccc32)C1=O (configuration not stated)	none
COc1cccc2sc(N(CCCN(C)C)C(=O)c3sc4ccccc4c3Cl)nc12	NPY-Y2 antag 27 | NPY-Y1 antag ct inactive | NPY2 antag conf inactive
Cc1cccc(Nc2c3c(nc4ccccc24)CCC3)c1	none (no result: NPY Y1 blocker, NPY-Y2 antag)
O=P(OCC1CC1)(c1ccccc1)c1ccccc1	none
COCCC(=O)N(Cc1ccc2c(c1)OCO2)C(C(=O)NC1CCCCC1)c1ccncc1 (configuration not stated)	none
COC(=O)c1ccccc1NC(=O)c1cnn2c(C(F)F)cc(C3CC3)nc12	NPY-Y2 antag 19 | NPY-Y1 antag ct 44 | NPY2 antag conf 32
O=C(CN1CCN(c2ccc(O)cc2)CC1)NC(=O)NCc1ccco1	none
CCC(C)NC(=O)CSc1nc2c(sc3ccccc32)c(=O)n1CCCN1CCOCC1 (configuration not stated)	none
O=C1C2C3C=CC(C4CC34)C2C(=O)N1Cc1ccco1 (configuration not stated)	none
CC(C)c1ccc(/C=C/C(=O)N2CCc3ccccc3C2)cc1	NPY-Y2 antag 18 | NPY-Y1 antag ct 29 | NPY2 antag conf 25
C=CCNC(=O)/C(C#N)=C\c1cc(Cl)c(O)c(OCC)c1	none
CCSc1nc2ccc(OC)cc2cc1C#N	NPY-Y2 antag 21 | NPY-Y1 antag ct inactive | NPY2 antag conf 20
CCOC(=O)CSc1nc2c(sc3ccccc32)c(=O)n1CCCN1CCOCC1	NPY-Y2 antag 19.2 | NPY-Y1 antag ct 21.0 | NPY2 antag conf inactive
O=C(C1CCN(Cc2ccc(OCc3ccccc3)cc2)CC1)N1CCCC1	none
CCc1cccc(CC)c1NC(=O)NC1CCCCC1	none
